Data from ChEMBL document CHEMBL2177069, “Novel peptidomimetic compounds containing redox active chalcogens and quinones as potential anticancer agents” (Eur J Med Chem, 2012).

What was measured:
SK-MEL-28 = test: Cytotoxicity against human SK-MEL-28 cells; type: functional
NCI-H23 = test: Cytotoxicity against human NCI-H23 cells; type: functional
Hs-578T = test: Cytotoxicity against human Hs578T cells; type: functional
SF-539 = test: Cytotoxicity against human SF539 cells; type: functional
SNB-75 = test: Cytotoxicity against human SNB75 cells; type: functional
TK-10 = test: Cytotoxicity against human TK10 cells; type: functional
HT-29 = test: Cytotoxicity against human HT-29 cells; type: functional
OVCAR-5 = test: Cytotoxicity against human OVCAR5 cells; type: functional
A498 = test: Cytotoxicity against human A498 cells after 24 hrs by MTT assay; type: functional, cell-based; settings: A498, 24 h
Procedure, shortened: (§1)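 MTT assay. Cells were seeded at 50,000 cells/mL in medium with 10% fetal calf serum and grown for two days at 37 °C, 10% CO2. Serial dilutions of compound were then added for 24 h. MTT was added (final 0.5 mg/mL) for 2 h, and the formazan was pelleted, washed, dissolved in isopropanol with 0.4% HCl and read at 590 nm. IC50 is the concentration giving 50% of untreated-control absorbance, taken from dose-response curves; mean of two parallel experiments.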

A-431 = test: Cytotoxicity against human A431 cells after 24 hrs by MTT assay; type: functional, cell-based; settings: A-431, 24 h; procedure, shortened: as §1
OVCAR-3 = test: Cytotoxicity against human OVCAR3 cells; type: functional
HUVEC = test: Cytotoxicity against human HUVEC cells after 24 hrs by MTT assay; type: cell-based; procedure, shortened: as §1
PC-3 = test: Cytotoxicity against human PC3 cells; type: functional
SK-MEL-5 = test: Cytotoxicity against human SK-MEL-5 cells; type: functional
MDA-MB-435 = test: Cytotoxicity against human MDA-MB-435 cells; type: functional
HOP-62 = test: Cytotoxicity against human HOP62 cells; type: functional
SF-295 = test: Cytotoxicity against human SF295 cells; type: functional
SW-620 = test: Cytotoxicity against human SW620 cells; type: functional
UO-31 = test: Cytotoxicity against human UO31 cells; type: functional
HOP-92 = test: Cytotoxicity against human HOP92 cells; type: functional
HL-60 = test: Cytotoxicity against human HL60 cells; type: functional
T47D = test: Cytotoxicity against human T47D cells; type: functional
HCT-15 = test: Cytotoxicity against human HCT15 cells; type: functional
M14 = test: Cytotoxicity against human M14 cells; type: functional
Saccharomyces cerevisiae [1] = test: Growth inhibition of PST2-deficient Saccharomyces cerevisiae YDR032C mutant at 20 ug/disc 24 to 48 hrs by agar diffusion assay; type: functional; settings: read-out: DIZ
Procedure, shortened: (§2)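 S. cerevisiae deletion mutants or wild type grown on YPD, seeded into liquid agar medium at an optical density of 0.1. 6 mm paper discs soaked with methanolic compound solution were placed on the plates and incubated at 30 °C. Growth was checked after 1 and 2 days, and the inhibition zone diameter was recorded in mm.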

HCC 2998 = test: Cytotoxicity against human HCC2998 cells; type: functional
NCI-H460 = test: Cytotoxicity against human NCI-H460 cells; type: functional
LOX IMVI = test: Cytotoxicity against human LOXIMVI cells; type: functional
SN12C = test: Cytotoxicity against human SN12C cells; type: functional
RXF 393 = test: Cytotoxicity against human RXF393 cells; type: functional
MCF7 = test: Cytotoxicity against human MCF7 cells after 24 hrs by MTT assay; type: functional, cell-based; settings: MCF7, 24 h; procedure, shortened: as §1
COLO 205 = test: Cytotoxicity against human COLO205 cells; type: functional
BT-549 = test: Cytotoxicity against human BT549 cells; type: functional
MDA-MB-468 = test: Cytotoxicity against human MDA-MB-468 cells; type: functional
A549 = test: Cytotoxicity against human A549 cells; type: functional
Saccharomyces cerevisiae [2] = test: Growth inhibition of GTT2-deficient Saccharomyces cerevisiae YLL060C mutant at 20 ug/disc after 24 to 48 hrs by agar diffusion assay; type: functional; settings: read-out: DIZ; procedure, shortened: as §2
RPMI-8226 = test: Cytotoxicity against human RPMI8226 cells; type: functional
NCI-H322M = test: Cytotoxicity against human NCI-H322M cells; type: functional
HCT-116 = test: Cytotoxicity against human HCT116 cells; type: functional
UACC-62 = test: Cytotoxicity against human UACC62 cells; type: functional
U-251 = test: Cytotoxicity against human U251 cells; type: functional

SMILES: CC1=C([Se]CC(OC(=O)[C@@H](CO)NC(=O)OC(C)(C)C)C(=O)NCCCCCC(=O)OCc2ccccc2)C(=O)c2ccccc2C1=O (stereo not given in full)
- GI50 (SK-MEL-28): 1.78 µM
- LC50 (SK-MEL-28): 5.75 µM
- TGI (SK-MEL-28; read-out: pTGI (converted)): 3.24 µM
- GI50 (NCI-H23): 1.82 µM
- TGI (NCI-H23; read-out: pTGI (converted)): 4.07 µM
- GI50 (Hs-578T): 2 µM
- LC50 (Hs-578T): > 100 µM
- TGI (Hs-578T; read-out: pTGI (converted)): 4.68 µM
- GI50 (SF-539): 1.7 µM
- LC50 (SF-539): 5.62 µM
- TGI (SF-539; read-out: pTGI (converted)): 3.09 µM
- GI50 (SNB-75): 1.29 µM
- LC50 (SNB-75): 5.01 µM
- TGI (SNB-75; read-out: pTGI (converted)): 2.57 µM
- GI50 (TK-10): 2.04 µM
- LC50 (TK-10): 5.89 µM
- TGI (TK-10; read-out: pTGI (converted)): 3.47 µM
- GI50 (HT-29): 2.14 µM
- LC50 (HT-29): 7.24 µM
- TGI (HT-29; read-out: pTGI (converted)): 3.98 µM
- GI50 (OVCAR-5): 2.09 µM
- LC50 (OVCAR-5): 6.31 µM
- TGI (OVCAR-5; read-out: pTGI (converted)): 3.63 µM
- IC50 (A498): 5 µM
- IC50 (A-431): 4 µM
- GI50 (OVCAR-3): 1.78 µM
- LC50 (OVCAR-3): 5.62 µM
- TGI (OVCAR-3; read-out: pTGI (converted)): 3.16 µM
- IC50 (HUVEC): 35 µM
- GI50 (PC-3): 1.23 µM
- LC50 (PC-3): 5.37 µM
- TGI (PC-3; read-out: pTGI (converted)): 2.57 µM
- GI50 (SK-MEL-5): 1.58 µM
- LC50 (SK-MEL-5): 5.5 µM
- TGI (SK-MEL-5; read-out: pTGI (converted)): 2.95 µM
- GI50 (MDA-MB-435): 1.78 µM
- LC50 (MDA-MB-435): 6.76 µM
- TGI (MDA-MB-435; read-out: pTGI (converted)): 3.47 µM
- GI50 (HOP-62): 0.417 µM
- LC50 (HOP-62): 4.79 µM
- TGI (HOP-62; read-out: pTGI (converted)): 1.74 µM
- GI50 (SF-295): 0.324 µM
- LC50 (SF-295): 30.9 µM
- TGI (SF-295; read-out: pTGI (converted)): 1.51 µM
- GI50 (SW-620): 1.74 µM
- LC50 (SW-620): 6.17 µM
- TGI (SW-620; read-out: pTGI (converted)): 3.24 µM
- GI50 (UO-31): 1.55 µM
- LC50 (UO-31): 5.89 µM
- TGI (UO-31; read-out: pTGI (converted)): 3.02 µM
- GI50 (HOP-92): 1.86 µM
- LC50 (50% lethal concentration) (HOP-92): 5.89 µM
- TGI (HOP-92; read-out: pTGI (converted)): 3.31 µM
- GI50 (HL-60): 2.04 µM
- LC50 (HL-60): > 100 µM
- TGI (HL-60; read-out: pTGI (converted)): 4.79 µM
- GI50 (T47D): 1.62 µM
- LC50 (T47D): 9.55 µM
- TGI (T47D; read-out: pTGI (converted)): 3.98 µM
- GI50 (HCT-15): 1.95 µM
- LC50 (HCT-15): 7.41 µM
- TGI (HCT-15; read-out: pTGI (converted)): 3.8 µM
- GI50 (M14): 1.78 µM
- LC50 (M14): 6.03 µM
- TGI (M14; read-out: pTGI (converted)): 3.31 µM
- zone of inhibition at 20 µg/disc (Saccharomyces cerevisiae [1]): 15 mm
- GI50 (HCC 2998): 2 µM
- LC50 (HCC 2998): 6.17 µM
- TGI (HCC 2998; read-out: pTGI (converted)): 3.47 µM
- GI50 (NCI-H460): 0.457 µM
- LC50 (NCI-H460): 5.37 µM
- TGI (NCI-H460; read-out: pTGI (converted)): 1.62 µM
- GI50 (LOX IMVI): 1.86 µM
- LC50 (LOX IMVI): 7.41 µM
- TGI (LOX IMVI; read-out: pTGI (converted)): 3.72 µM
- GI50 (SN12C): 1.95 µM
- LC50 (SN12C): 6.61 µM
- TGI (SN12C; read-out: pTGI (converted)): 3.63 µM
- GI50 (RXF 393): 2.69 µM
- LC50 (RXF 393): 6.46 µM
- TGI (RXF 393; read-out: pTGI (converted)): 4.17 µM
- IC50 (MCF7): 5 µM
- GI50 (COLO 205): 1.82 µM
- CC50 (COLO 205; read-out: pLC50 (the source's name) (converted)): 6.17 µM
- TGI (COLO 205; read-out: pTGI (converted)): 3.31 µM
- GI50 (BT-549): 1.74 µM
- LC50 (BT-549): 5.62 µM
- TGI (BT-549; read-out: pTGI (converted)): 3.09 µM
- GI50 (MDA-MB-468): 1.48 µM
- LC50 (MDA-MB-468): 6.76 µM
- TGI (MDA-MB-468; read-out: pTGI (converted)): 3.16 µM
- GI50 (A549): 1.38 µM
- LC50 (A549): 6.92 µM
- TGI (A549; read-out: pTGI (converted)): 3.09 µM
- zone of inhibition at 20 µg/disc (Saccharomyces cerevisiae [2]): 12 mm
- GI50 (RPMI-8226): 2.19 µM
- LC50 (RPMI-8226): > 100 µM
- TGI (RPMI-8226; read-out: pTGI (converted)): 5.89 µM
- GI50 (NCI-H322M): 0.417 µM
- LC50 (NCI-H322M): 27.5 µM
- TGI (NCI-H322M; read-out: pTGI (converted)): 1.91 µM
- GI50 (HCT-116): 1.38 µM
- LC50 (HCT-116): 5.37 µM
- TGI (HCT-116; read-out: pTGI (converted)): 2.75 µM
- GI50 (UACC-62): 1.7 µM
- LC50 (UACC-62): 5.62 µM
- TGI (UACC-62; read-out: pTGI (converted)): 3.09 µM
- GI50 (U-251): 0.933 µM
- LC50 (U-251): 4.9 µM
- TGI (U-251; read-out: pTGI (converted)): 2.19 µM
